Source: ChEMBL document CHEMBL1154218, “Design and synthesis of dipeptidyl nitriles as potent, selective, and reversible inhibitors of cathepsin C” (Bioorg Med Chem Lett, 2009)

Tested on: U-937
Assay: Cytotoxicity against human U937 cells at 30 uM up to 72 hrs
Format: functional, cell-based
Settings: not given
Summary of the method: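 Human U937 cells were exposed to compound at 30 µM for up to 72 h and assessed for cytotoxicity.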

Row | Compound | Activity
1 | N#C[C@@]1(NC(=O)[C@@H](N)Cc2cccs2)C[C@@H]1c1ccccc1 | Not toxic

Organism: Rattus norvegicus
Assay: Metabolic stability in rat whole blood
Settings: not given

Row | Compound | Stability
2 | N#C[C@@]1(NC(=O)[C@@H](N)Cc2cccs2)C[C@@H]1c1ccccc1 | Stable

Tested on: not listed separately
Assay: Clearance in iv dosed rat
Format: ADME, organism-based
Settings: in vivo
Summary of the method: (§1)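 Rats dosed intravenously. Plasma samples were analysed for parent and metabolites to give clearance (ml/min/kg) and half-life.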

Row | Compound | clearance
3 | N#C[C@H](Cc1ccccc1)NC(=O)[C@@H](N)Cc1cccs1 | > 100 mL/min/kg
4 | N#CC1(NC(=O)[C@@H](N)Cc2cccs2)CC1 | 113 mL/min/kg
5 | N#C[C@H](Cc1ccc(-c2ccccc2)s1)NC(=O)[C@@H](N)Cc1cccs1 | > 100 mL/min/kg
6 | N#C[C@H](Cc1ccc2ccccc2c1)NC(=O)[C@@H](N)Cc1cccs1 | > 100 mL/min/kg
7 | N#C[C@@H](NC(=O)[C@@H](N)Cc1cccs1)C(c1ccccc1)c1ccccc1 | > 100 mL/min/kg
8 | N#C[C@@]1(NC(=O)[C@@H](N)Cc2cccs2)C[C@@H]1c1ccccc1 | 35 mL/min/kg
9 | N#C[C@H](Cc1nc2ccccc2s1)NC(=O)[C@@H](N)Cc1cccs1 | > 100 mL/min/kg

Tested on: not listed separately
Assay: Half life in iv dosed rat
Format: ADME, organism-based
Settings: in vivo
Summary of the method: as §1

Row | Compound | half-life
10 | N#C[C@H](Cc1ccccc1)NC(=O)[C@@H](N)Cc1cccs1 | < 30 min
11 | N#CC1(NC(=O)[C@@H](N)Cc2cccs2)CC1 | 30 min
12 | N#C[C@H](Cc1ccc(-c2ccccc2)s1)NC(=O)[C@@H](N)Cc1cccs1 | < 30 min
13 | N#C[C@H](Cc1ccc2ccccc2c1)NC(=O)[C@@H](N)Cc1cccs1 | < 30 min
14 | N#C[C@@H](NC(=O)[C@@H](N)Cc1cccs1)C(c1ccccc1)c1ccccc1 | < 30 min
15 | N#C[C@@]1(NC(=O)[C@@H](N)Cc2cccs2)C[C@@H]1c1ccccc1 | 84 min
16 | N#C[C@H](Cc1nc2ccccc2s1)NC(=O)[C@@H](N)Cc1cccs1 | < 30 min

Tested on: not listed separately
Assay: Metabolic stability in rat whole blood assessed as compound remaining after 30 mins
Format: ADME, tissue-based
Settings: read-out: Activity
Summary of the method: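 Compound incubated in fresh rat whole blood for 30 min at 25 °C. Read-out is % of intact parent remaining, with amide hydrolysis products (P2 amino acid, P1 amino nitrile) monitored.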

Row | Compound | remaining at 0.5 h
17 | N#C[C@H](Cc1ccccc1)NC(=O)[C@@H](N)Cc1cccs1 | 0%
18 | CC(C)[C@@H](C#N)NC(=O)[C@@H](N)Cc1cccs1 | 11%
19 | N#CC1(NC(=O)[C@@H](N)Cc2cccs2)CC1 | 92%
20 | N#CCNC(=O)[C@@H](N)Cc1cccs1 | 6%
21 | N#C[C@H](Cc1c[nH]c2ccccc12)NC(=O)[C@@H](N)Cc1cccs1 | 0%
22 | CC(C)(C)[C@@H](C#N)NC(=O)[C@@H](N)Cc1cccs1 | 83%
23 | N#C[C@@]1(NC(=O)[C@@H](N)Cc2cccs2)C[C@@H]1c1ccccc1 | > 98%

Target: Dipeptidyl peptidase 1 (Homo sapiens, UniProt P53634)
Sequence (P53634 25-134 limits assumed): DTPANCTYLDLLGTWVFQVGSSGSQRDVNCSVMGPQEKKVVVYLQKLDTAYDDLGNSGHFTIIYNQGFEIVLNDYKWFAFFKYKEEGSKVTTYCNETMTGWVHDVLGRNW
Sequence (P53634 231-394 limits assumed): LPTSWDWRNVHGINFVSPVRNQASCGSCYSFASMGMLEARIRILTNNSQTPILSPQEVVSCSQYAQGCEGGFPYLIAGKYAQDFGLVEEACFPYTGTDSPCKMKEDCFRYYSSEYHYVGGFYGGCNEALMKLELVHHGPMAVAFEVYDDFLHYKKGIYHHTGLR
Sequence (P53634 395-463 limits assumed): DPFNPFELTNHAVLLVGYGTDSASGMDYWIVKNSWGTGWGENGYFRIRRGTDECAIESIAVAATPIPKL
Assay: Inhibition of human recombinant cathepsin C
Settings: not given
Summary of the method: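 Enzyme: purified human recombinant cathepsin C. IC50 in nM given as mean with standard deviation of at least three experiments.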

Row | Compound | IC50
24 | CCS[C@@H]1CN[C@H](C(=O)N[C@H](C#N)Cc2ccccc2)C1 | 271 nM
25 | N#C[C@H](Cc1ccccc1)NC(=O)[C@@H](N)Cc1cccs1 | 0.9 nM
26 | CC(C)[C@@H](C#N)NC(=O)[C@@H](N)Cc1cccs1 | 215 nM
27 | N#C[C@H](Cc1ccc(F)cc1)NC(=O)[C@@H]1CCCN1 | > 10000 nM
28 | N#CC1(NC(=O)[C@@H](N)Cc2cccs2)CC1 | 12 nM
29 | N#CC1(NC(=O)[C@@H]2C[C@H](F)CN2)CC1 | 880 nM
30 | CS[C@@H]1CN[C@H](C(=O)N[C@H](C#N)Cc2ccccc2)C1 | 29 nM
31 | N#C[C@H](Cc1ccc(-c2ccccc2)s1)NC(=O)[C@@H](N)Cc1cccs1 | 0.3 nM
32 | CCSC[C@H](N)C(=O)N[C@H](C#N)Cc1c[nH]c2ccccc12 | 630 nM
33 | N#C[C@H](Cc1ccccc1)NC(=O)[C@@H]1C[C@H](F)CN1 | 133 nM
34 | N#CCNC(=O)[C@@H](N)Cc1cccs1 | 17 nM
35 | CS[C@@H]1CN[C@H](C(=O)NC2(C#N)CC2)C1 | 336 nM
36 | CSCC[C@H](N)C(=O)N[C@H](C#N)Cc1c[nH]c2ccccc12 | 200 nM
37 | CSCC[C@H](N)C(=O)NCCc1c[nH]c2ccccc12 | 11000 nM
38 | N#C[C@H](Cc1ccc2ccccc2c1)NC(=O)[C@@H](N)Cc1cccs1 | 1 nM
39 | CC1(C)CC1(C#N)NC(=O)[C@@H](N)Cc1cccs1 (stereo partly drawn) | 63 nM
40 | N#C[C@H](Cc1c[nH]c2ccccc12)NC(=O)[C@@H](N)Cc1cccs1 | 5.8 nM
41 | N#C[C@H](Cc1ccccc1)NC(=O)[C@@H]1CCCN1 | 4810 nM

Row | Compound | IC50
42 | N#CC1(NC(=O)[C@@H](N)Cc2cccs2)CC1c1ccccc1 (mixture of isomers) | 1230 nM
43 | N#C[C@H](Cc1ccccc1)NC(=O)[C@@H]1C[C@H](Cl)CN1 | 495 nM
44 | CO[C@@H]1CN[C@H](C(=O)N[C@H](C#N)Cc2ccccc2)C1 | 1080 nM
45 | C[C@@H]1CN[C@H](C(=O)N[C@H](C#N)Cc2ccccc2)C1 | 2500 nM
46 | CC(C)(C#N)NC(=O)[C@@H](N)Cc1cccs1 | 1420 nM
47 | CC(C)[C@H](N)C(=O)N[C@H](C#N)Cc1c[nH]c2ccccc12 | 330 nM
48 | CCSCC[C@H](N)C(=O)N[C@H](C#N)Cc1c[nH]c2ccccc12 | 1580 nM
49 | N#C[C@@H](NC(=O)[C@@H](N)Cc1cccs1)C(c1ccccc1)c1ccccc1 | 3.8 nM
50 | CC(C)(C)[C@@H](C#N)NC(=O)[C@@H](N)Cc1cccs1 | > 3000 nM
51 | N#C[C@H](CCc1ccccc1)NC(=O)[C@@H](N)Cc1cccs1 | 11 nM
52 | N#C[C@H](Cc1ccc(-c2ccccc2)cc1)NC(=O)[C@@H]1C[C@H](F)CN1 | 8.2 nM
53 | N#C[C@]1(NC(=O)[C@@H]2C[C@H](F)CN2)C[C@H]1c1ccccc1 | 2190 nM
54 | CS[C@@H]1CN[C@H](C(=O)N[C@H](C#N)Cc2ccc(-c3ccccc3)cc2)C1 | 1.7 nM
55 | N#CC1(NC(=O)[C@@H](N)Cc2cccs2)CCC1 | 1830 nM
56 | N#C[C@H](CC1CCCCC1)NC(=O)[C@@H](N)Cc1cccs1 | 5.1 nM
57 | N#C[C@]1(NC(=O)[C@@H](N)Cc2cccs2)C[C@H]1c1ccccc1 | 17 nM
58 | N#C[C@H](Cc1nc2ccccc2s1)NC(=O)[C@@H](N)Cc1cccs1 | 0.7 nM
